Laboratory results reported in ChEMBL document CHEMBL5247671, “Design and Synthesis of Pyrazole-Based Macrocyclic Kinase Inhibitors Targeting BMPR2” (ACS Med Chem Lett, 2023).

Key:
[1] = target: T1, Glycogen synthase kinase-3 beta (Homo sapiens, UniProt P49841); test: Binding affinity to recombinant GSK3B (unknown origin) assessed as change in melting temperature at 10 uM by DSF assay
Outline: (§1)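 Differential scanning fluorimetry on an in-house panel of 90 recombinant kinases. Stabilization is read as the shift in melting temperature (ΔTm) relative to ligand-free protein. Staurosporine served as the positive control, and binding was also compared against its ΔTm.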
Target sequence in this assay (P49841 whole entry, looked up): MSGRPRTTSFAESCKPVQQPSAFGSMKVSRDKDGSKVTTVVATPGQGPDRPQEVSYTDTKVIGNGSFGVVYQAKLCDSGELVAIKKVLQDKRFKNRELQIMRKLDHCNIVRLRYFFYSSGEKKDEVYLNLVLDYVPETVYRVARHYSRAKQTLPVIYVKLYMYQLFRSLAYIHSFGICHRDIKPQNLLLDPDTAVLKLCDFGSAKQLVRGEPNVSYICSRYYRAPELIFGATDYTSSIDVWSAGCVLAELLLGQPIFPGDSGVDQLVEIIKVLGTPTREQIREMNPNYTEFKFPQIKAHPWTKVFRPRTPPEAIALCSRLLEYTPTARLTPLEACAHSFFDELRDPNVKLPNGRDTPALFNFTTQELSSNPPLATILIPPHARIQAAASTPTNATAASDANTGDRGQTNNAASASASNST

[2] = target: T2, Serine/threonine-protein kinase 3 (Homo sapiens) (UniProt Q13188); test: Binding affinity to recombinant STK3 (unknown origin) assessed as change in melting temperature at 10 uM by DSF assay; outline: as §1
T2 sequence (whole entry): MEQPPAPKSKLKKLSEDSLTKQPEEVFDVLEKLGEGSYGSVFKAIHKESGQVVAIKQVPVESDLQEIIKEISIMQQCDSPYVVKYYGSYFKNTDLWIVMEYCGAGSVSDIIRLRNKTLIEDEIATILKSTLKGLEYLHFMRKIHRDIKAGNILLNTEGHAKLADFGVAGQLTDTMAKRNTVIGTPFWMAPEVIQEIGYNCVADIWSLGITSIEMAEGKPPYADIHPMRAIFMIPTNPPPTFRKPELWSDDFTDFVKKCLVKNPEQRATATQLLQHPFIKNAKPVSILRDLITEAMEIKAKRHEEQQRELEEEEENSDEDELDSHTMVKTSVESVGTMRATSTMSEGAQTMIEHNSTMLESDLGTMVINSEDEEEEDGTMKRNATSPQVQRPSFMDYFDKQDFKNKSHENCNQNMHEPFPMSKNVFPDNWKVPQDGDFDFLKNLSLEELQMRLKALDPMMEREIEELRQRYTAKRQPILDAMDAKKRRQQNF

[3] = system: BMP2-inducible protein kinase (Homo sapiens); test: Binding affinity to recombinant BMP2K (unknown origin) assessed as change in melting temperature at 10 uM by DSF assay
TGF-beta receptor type-1 = target: T3, TGF-beta receptor type-1 (Homo sapiens, UniProt P36897); test: Inhibition of ALK5 (unknown origin) assessed as dissociation constant
T3 sequence (P36897 whole entry): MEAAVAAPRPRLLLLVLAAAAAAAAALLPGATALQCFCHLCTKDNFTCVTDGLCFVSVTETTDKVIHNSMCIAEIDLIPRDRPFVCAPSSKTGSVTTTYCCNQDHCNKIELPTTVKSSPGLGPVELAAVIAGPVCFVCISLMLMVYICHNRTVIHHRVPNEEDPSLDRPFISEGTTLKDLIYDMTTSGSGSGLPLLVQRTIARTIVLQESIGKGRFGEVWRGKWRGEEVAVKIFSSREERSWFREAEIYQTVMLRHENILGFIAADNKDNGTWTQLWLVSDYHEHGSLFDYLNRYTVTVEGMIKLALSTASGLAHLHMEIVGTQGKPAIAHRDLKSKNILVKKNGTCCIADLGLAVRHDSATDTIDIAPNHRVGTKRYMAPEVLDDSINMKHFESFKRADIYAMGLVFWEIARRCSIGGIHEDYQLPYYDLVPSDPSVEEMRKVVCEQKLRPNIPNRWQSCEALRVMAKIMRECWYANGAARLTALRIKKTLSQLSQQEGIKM

[4] = target: T4, Bone morphogenetic protein receptor type-2 (Homo sapiens) (UniProt Q13873); test: Binding affinity to recombinant BMPR2 (unknown origin) assessed as change in melting temperature at 10 uM by DSF assay; outline: as §1
T4 sequence (whole entry): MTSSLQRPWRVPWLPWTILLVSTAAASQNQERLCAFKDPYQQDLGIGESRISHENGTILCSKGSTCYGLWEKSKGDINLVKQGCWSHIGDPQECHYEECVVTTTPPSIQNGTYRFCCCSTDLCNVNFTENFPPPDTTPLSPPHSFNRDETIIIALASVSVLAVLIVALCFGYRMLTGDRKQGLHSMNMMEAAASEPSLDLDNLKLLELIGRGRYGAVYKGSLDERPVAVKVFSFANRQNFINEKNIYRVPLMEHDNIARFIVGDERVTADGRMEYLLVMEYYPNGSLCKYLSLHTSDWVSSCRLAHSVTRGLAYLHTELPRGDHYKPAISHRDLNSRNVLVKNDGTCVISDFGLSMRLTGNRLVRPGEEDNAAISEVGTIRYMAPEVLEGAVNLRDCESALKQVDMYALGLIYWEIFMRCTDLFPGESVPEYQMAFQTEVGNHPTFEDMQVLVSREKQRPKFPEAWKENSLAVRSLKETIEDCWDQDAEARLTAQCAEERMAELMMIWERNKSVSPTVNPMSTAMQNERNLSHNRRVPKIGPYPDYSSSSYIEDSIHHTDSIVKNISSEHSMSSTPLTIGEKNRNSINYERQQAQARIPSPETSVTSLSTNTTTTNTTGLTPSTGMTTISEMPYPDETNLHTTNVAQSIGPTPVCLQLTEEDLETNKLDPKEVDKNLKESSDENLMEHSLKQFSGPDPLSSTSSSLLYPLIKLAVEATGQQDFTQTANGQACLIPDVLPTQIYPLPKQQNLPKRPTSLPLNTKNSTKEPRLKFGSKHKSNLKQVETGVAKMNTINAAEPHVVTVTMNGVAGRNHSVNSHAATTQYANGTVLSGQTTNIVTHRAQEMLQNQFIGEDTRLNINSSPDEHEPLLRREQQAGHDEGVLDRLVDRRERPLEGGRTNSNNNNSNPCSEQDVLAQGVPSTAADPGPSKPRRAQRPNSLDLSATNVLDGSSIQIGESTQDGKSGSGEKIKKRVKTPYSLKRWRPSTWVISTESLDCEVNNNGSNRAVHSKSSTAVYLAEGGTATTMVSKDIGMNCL

[5] = target: T5, Bone morphogenetic protein receptor type-2 (Homo sapiens, UniProt Q13873); test: Inhibition of BMPR2 (unknown origin) assessed as dissociation constant by ITC assay
T5 sequence (Q13873 whole entry): T4 sequence (whole entry)
Outline: (§2)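 Binding measured by isothermal titration calorimetry against the recombinant BMPR2 kinase domain. Thermodynamic binding parameters, including the dissociation constant, were derived from the titration data.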

[6] = target: T4, Bone morphogenetic protein receptor type-2 (Homo sapiens); test: Binding affinity to BMPR2 (unknown origin) assessed as change in enthalpy by ITC assay; outline: as §2
[7] = target: T4, Bone morphogenetic protein receptor type-2 (Homo sapiens); test: Binding affinity to BMPR2 (unknown origin) assessed as change in entropy by ITC assay; outline: as §2
[8] = target: T5, Bone morphogenetic protein receptor type-2; test: Inhibition of BMPR2 (174 to end residues) (unknown origin) using MBP as substrate incubated for 60 mins in presence of ATP by ADP Glo assay
Outline: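 Enzymatic inhibition of the BMPR2 kinase was read out by ADP-Glo detection of ADP formed, and IC50 values were derived from concentration–response data.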

[9] = target: Glycogen synthase kinase-3 alpha (Homo sapiens, UniProt P49840); test: Inhibition of N-terminal NanoLuc-fused full length GSK3A (unknown origin) transfected in HEK293T cells incubated for 2 hrs in presence of tracer K8 by NanoBRET assay; assay type: cell-based
Chain of Glycogen synthase kinase-3 alpha (P49840 whole entry, the tested form may be a part): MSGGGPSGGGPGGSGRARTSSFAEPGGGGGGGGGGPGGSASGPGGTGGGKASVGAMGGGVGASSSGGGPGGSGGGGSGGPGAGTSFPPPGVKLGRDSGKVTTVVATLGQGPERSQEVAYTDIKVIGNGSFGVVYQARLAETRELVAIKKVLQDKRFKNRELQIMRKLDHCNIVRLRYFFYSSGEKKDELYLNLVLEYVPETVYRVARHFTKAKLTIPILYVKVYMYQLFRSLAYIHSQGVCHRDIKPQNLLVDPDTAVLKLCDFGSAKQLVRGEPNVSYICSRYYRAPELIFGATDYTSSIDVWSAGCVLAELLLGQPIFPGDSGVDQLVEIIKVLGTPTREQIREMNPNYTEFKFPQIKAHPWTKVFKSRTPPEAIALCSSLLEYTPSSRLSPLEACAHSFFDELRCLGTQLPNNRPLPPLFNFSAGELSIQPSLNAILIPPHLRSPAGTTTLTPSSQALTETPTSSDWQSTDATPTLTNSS
Outline: (§3)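 Cellular target engagement by NanoBRET in intact cells expressing NanoLuc-fused GSK3A or GSK3B, with EC50 values derived from tracer displacement.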

[10] = target: T1, Glycogen synthase kinase-3 beta; test: Inhibition of N-terminal NanoLuc-fused full length intact GSK3B (unknown origin) transfected in HEK293T cells incubated for 2 hrs in presence of tracer K8 by NanoBRET assay; assay type: cell-based; outline: as §3
Target sequence in this assay (P49841 whole entry): as the sequence (P49841 whole entry, looked up) above

[11] = target: T1, Glycogen synthase kinase-3 beta; test: Inhibition of N-terminal NanoLuc-fused full length lysed GSK3B (unknown origin) transfected in HEK293T cells incubated for 2 hrs in presence of tracer K8 by NanoBRET assay; assay type: cell-based
Outline: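 GSK3B NanoBRET run in the lysed mode, with cells permeabilized by digitonin to bypass compound cell penetration. EC50 values were derived from tracer displacement.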
Target sequence in this assay (P49841 whole entry): as the sequence (P49841 whole entry, looked up) above

O=C1NCCCCCCNc2nccc(n2)Nc2cc1[nH]n2
ΔTm [1]: > 5 °C | ΔTm [2]: > 5 °C | ΔTm [3]: > 5 °C

N#CCc1ccc(Nc2nccc(Nc3cc(C4CC4)[nH]n3)n2)cc1
Kd (TGF-beta receptor type-1): 324 nM | ΔTm [1]: 14 °C | ΔTm [4]: 9.2 °C | Kd [5]: 186 nM | deltaH [6]: -9.61 kcal/mol | deltaS [7]: -1.97 cal/mol.K | IC50 [8]: 36.2 nM | IC50 [9]: 4 nM | IC50 [10]: 3.8 nM | IC50 [11]: 1.2 nM

O=C1NCCCCCNc2nccc(n2)Nc2cc1[nH]n2
ΔTm [1]: 4.9 °C | ΔTm [4]: 4.6 °C | IC50 [8]: 630 nM | IC50 [9]: > 45000 nM | IC50 [10]: > 45000 nM | IC50 [11]: 3500 nM

O=C1NCCc2cccc(c2)Nc2nccc(n2)Nc2cc1[nH]n2
ΔTm [1]: 7.2 °C | ΔTm [4]: 5 °C | IC50 [8]: 461 nM
